Screening results: PubChem BioAssay, several laboratories
Tn7 DDE FP: disrupts Tn7 cyclic peptide binding to fibrin D-Dimer-E complex; FP displacement of FITC-Tn7 peptide from fibrin DD(E); 0% = median of compound wells per plate; inhibition, % at 8.3 µM; actives 0.13% (n = 370,000);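 active means inhibition above the mean of compounds falling within the control limits plus 3 SD of them, cut at about 14% in these data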;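 further: 0% = plate median of compound wells and 100% = 10 µM Aha-Tn7 peptide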
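System: human fibrin DD(E); quantity: Fibrin-DD(E) at 2 µM final; also added: fluorescent Tn7 probe at 0.1 µM; compound dosing: single nominal test concentration of 8.3 µM per compound; schedule: 10 min preincubation, 3 h with tracer, room temperature; detection: fluorescence polarization of the labelled Tn7 tracer; repeats: one replicate per compound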
ABCB1 block: inhibitors of human ABCB1 transporter, ABCG2 counter-screen; CCRF-Adr cells, JC-1 efflux, flow cytometry; inhibition, % at 6.6 µM; actives 0.067% (n = 190,000); AID 1326; in the data active means inhibition above about 40%;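 further: 0% = vehicle and 100% = reference inhibitor; higher value means more JC-1 retained so stronger ABCB1 efflux block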
ABCG2 block: blocks JC-1 efflux by human ABCG2 transporter; Q9UNQ0; inhibition, % at 6.6 µM; IgMXP3 cells, flow cytometry; actives 0.1% (n = 190,000);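 active means inhibition above 80%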;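 further: 0% = DMSO and 100% = nicardipine control wells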
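System: two drug-resistant human cell lines, ABCG2 and ABCB1; controls: nicardipine high and DMSO low controls; times: 10 min exposure at 25 °C with rotation, no wash; detection: flow cytometry of retained JC-1 fluorescence; read-out basis: percent efflux inhibition, scaled nicardipine 100% to DMSO 0%; doses: one concentration, 6.6 µM final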
Tn6 DDE FP: DD(E)-Tn6 binding inhibition, primary FP screen; P02675; actives 0.21% (n = 370,000); inhibition, % at 8.3 µM; Fibrin DD(E) TRITC-Tn6 fluorescence polarization displacement; AID 720509;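 active means inhibition above a per-campaign cutoff: mean of compounds within control limits plus 3 SD, cut at about 15% in these data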;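 further: 0% = median of all compound wells on the plate and 100% = blocking peptide control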
Ins promoter up: MIN6 insulin promoter up-regulation | actives 0.3% (n = 190,000) | MIN6 insulin promoter-GFP reporter, high-content imaging; hits give high values | z-score at 5 µM | AID 1625;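 active means z-score above 3 at 5 µM with at least 500 cells counted in the well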
GRK2 inh: human GRK2 inhibition via aptamer displacement; P25098; bead flow cytometry, FAM-aptamer displacement from GRK2; inhibition of aptamer binding, % at 10 µM; actives 0.59% (n = 330,000); AID 488847;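 active means inhibition of aptamer binding above 40%, roughly 3 SD of noise, on plates passing a quality check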;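 further: median bead fluorescence of bound FAM aptamer so fluorescent compounds give negative values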
Target sequence (P25098 whole entry, looked up): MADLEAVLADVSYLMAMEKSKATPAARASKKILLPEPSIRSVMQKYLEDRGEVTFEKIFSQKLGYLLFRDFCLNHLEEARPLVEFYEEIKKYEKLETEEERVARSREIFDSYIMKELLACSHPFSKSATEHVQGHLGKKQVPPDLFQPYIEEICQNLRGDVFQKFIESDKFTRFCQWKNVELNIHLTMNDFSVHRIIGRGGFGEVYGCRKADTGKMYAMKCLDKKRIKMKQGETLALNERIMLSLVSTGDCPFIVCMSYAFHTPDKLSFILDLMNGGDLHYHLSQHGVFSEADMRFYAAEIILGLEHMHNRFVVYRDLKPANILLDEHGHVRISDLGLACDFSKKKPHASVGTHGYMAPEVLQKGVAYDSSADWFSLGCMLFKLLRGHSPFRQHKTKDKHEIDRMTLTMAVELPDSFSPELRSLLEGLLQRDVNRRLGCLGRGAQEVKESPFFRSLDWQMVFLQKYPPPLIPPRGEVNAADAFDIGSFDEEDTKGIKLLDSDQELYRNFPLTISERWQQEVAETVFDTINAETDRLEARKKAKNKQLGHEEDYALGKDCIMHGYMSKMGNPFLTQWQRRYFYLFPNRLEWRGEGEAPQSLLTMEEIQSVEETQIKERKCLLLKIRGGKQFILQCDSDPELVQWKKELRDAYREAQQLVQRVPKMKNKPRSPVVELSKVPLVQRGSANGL
GRK2 CP1: confirmation of human GRK2 inhibitors displacing RNA aptamer; shares compounds with GRK2 inh; bead-bound GRK2, FAM-aptamer displacement, flow cytometry; aptamer displacement, % at 10 µM; actives 4% (n = 2,000);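 active means aptamer displacement above 40%, near three times the noise of non-fluorescent compounds, on plates passing quality checks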;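 further: negative values mostly reflect intrinsic compound fluorescence rather than true enhancement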
FAM quench CP1: quenches fluorescent RNA aptamer, GRK2 hit artifact. 2,000 tested, under 10 active. Carboxyfluorescein RNA aptamer on beads, flow cytometry quenching; hits give low values. shares compounds with GRK2 inh. fluorescence response (% of DMSO), % at 10 µM;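 active means compounds that quench the bead-bound fluorescent RNA probe, cutting fluorescence to under half of the solvent control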;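 further: counterscreen run without GRK2 so only probe quenching by compound is measured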
GRK2 CP2: confirmation of human GRK2 inhibitors binding RNA aptamer site; shares compounds with GRK2 inh; bead-bound GRK2, FAM-aptamer displacement, flow cytometry; inhibition of aptamer binding, % at 10 µM; 360 tested, under 10 active; AID 504782;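 active means inhibition of aptamer binding above 40%, about triple the noise seen with nonglowing compounds, on plates passing quality control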;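 further: negative values mostly come from compounds that fluoresce themselves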
FAM quench CP2: aptamer fluorescence quenching in GRK2 counter-screen | shares compounds with GRK2 inh | carboxyfluorescein RNA aptamer beads, flow cytometry quenching; hits give low values | fluorescence response vs DMSO, % at 10 µM | 360 tested, under 10 active | AID 588494;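 active means response vs DMSO under 50%, meaning signal dropped by over half, treated as fluorescence quencher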;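 further: labelled aptamer on streptavidin beads without GRK2 as a quench counter-screen; 100% = bead fluorescence of DMSO wells and lower means quenching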
Active calls of the source: *; x = not tested or not shown. An excerpt weighted towards active compounds, which were near 0.99% of everything screened.

SMILES	Tn7 DDE FP	ABCB1 block	ABCG2 block	Tn6 DDE FP	Ins promoter up	GRK2 inh	GRK2 CP1	FAM quench CP1	others
Cc1nn(-c2ccc(F)cc2)c(Cl)c1/C=C(\CC(=O)O)c1nc2ccccc2s1	0.6	-0.6	-0.8	-2.6	x	2.0	2.4	98.4
COc1cccc(NC(=O)CSc2nnc(-c3cc(C)n(-c4ccccc4)c3C)o2)c1	1.1	-0.6	-6.6	-2.9	-0.13	98.0*	1.5	102.8
CCOC(=O)[C@]12CCCCC/C=C\1N(CCc1ccc(Cl)cc1)C(=O)[C@H]2CC(=O)NCCCOC	8.2	x	x	2.8	x	x	x	x
CCn1c2ccccc2c2cc(C=Nn3c(-c4ccccn4)n[nH]c3=S)ccc21	1.3	x	x	-3.1	x	x	x	x
Cc1cc(C)nc(SCC(=O)Nc2ccccc2[N+](=O)[O-])n1	-2.3	-0.3	-1.3	-1.8	-0.3	0.0	x	x
O=C(COc1ccc(Cl)cc1)Nc1cccc(-c2ccc(N3CCOCC3)nn2)c1	2.5	x	x	6.8	x	0.0	3.5	99.6
NC(CCCCCP(=O)(c1ccccc1)c1ccccc1)C(=O)O (centres undefined)	x	x	x	x	-0.67	87.0*	-5.2	96.4
CCC(CC)C(=O)OCC(=O)Nc1ccc(S(=O)(=O)N2CCOCC2)cc1OC	6.5	-0.6	14.7	-5.1	0.29	51.0*	-1.3	100.3
COC(=O)[C@]12CCCCC=C1N(Cc1ccc(OC)cc1)C(=O)[C@@H]2CC(=O)NCc1cccc(C(F)(F)F)c1	-2.3	x	x	-4.5	x	x	x	x
Cc1ccc2c(c1)Oc1ccc([N+](=O)[O-])cc1C(=O)N2	3.0	-0.2	-0.4	1.4	-0.13	2.0	x	x
CCOc1ccc(OCC)c(S(=O)(=O)N2CCCCC2)c1	-0.1	-0.3	-4.4	-3.8	-1.89	6.0	x	x
CC(=O)c1cn(CC(=O)Nc2ccccc2F)c2ccccc12	3.4	x	x	-7.2	x	72.0*	-6.3	102.6
O=C(C1CCCO1)N1CCN(C2=Nc3ccccc3Sc3ccccc32)CC1 (centres undefined)	-6.8	x	x	0.3	x	x	x	x
O=C(Nc1cccc(-c2ccc(N3CCOCC3)nn2)c1)c1ccc(Cl)cc1	3.4	x	x	4.6	x	2.0	0.9	96.2
Cc1c(NC(=O)OCCNC(=O)Nc2ccccc2)sc(=S)n1C	0.3	0.0	0.3	-1.9	-0.97	0.0	x	x
CCCC(=O)Nc1c(-c2ccccc2)[nH][nH]c1=O	2.8	x	x	-1.0	x	x	x	x
CC(=O)N1c2ccccc2Oc2cc3ccccc3cc21	-7.4	-0.3	-3.2	-3.1	-0.48	0.0	x	x
Cc1cc(C)c(OCC(=O)N2CCN(c3ncc(C(F)(F)F)cc3Cl)CC2)c(C)c1	0.0	x	x	-4.6	x	80.0*	x	x	GRK2 CP2=19.1;FAM quench CP2=100.0
CC(C)(C)c1ccc(C(=O)Nc2cc(Cl)c(F)cc2C(=O)O)cc1	-6.6	x	x	-6.6	x	x	x	x
CNc1nc(N)c([N+](=O)[O-])c(Nc2ccccc2)n1	-0.6	x	x	-0.2	x	x	x	x
Cc1cc(C)c(C#N)c(SCc2nnc(-c3ccccc3[N+](=O)[O-])o2)n1	-0.3	1.6	10.7	0.6	-1.86	4.0	x	x
CCOc1ccc(CCNC(=O)Nc2cccc(OC)c2)cc1OCC	0.9	x	x	7.9	x	41.0*	x	x	GRK2 CP2=-7.6;FAM quench CP2=98.0
